# Screens (PubChem BioAssay)
# bCat KO growth = beta-catenin-lacking colon tumor cell growth suppression | HCT116 beta-catenin knockout viability, CellTiter-Glo, 60 h; stronger effect = lower value | viability, % at 10 µM | actives 1.5% (n = 140,000) | AID 818;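 active = viability at or under a set limit, the compound median less 4 SD, cut at about 6% in these data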;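 note: 0% = Hyamine 1622 control at 20 µM and 100% = untreated cell control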
# PTEN del growth = suppresses growth of cells with PTEN deletion. viability, % at 10 µM. actives 1.2% (n = 140,000). HCT116 PTEN-null viability, CellTiter-Glo, 60 h; stronger effect = lower value;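 active = viability at or below a set limit, 4 SD under the median of all tested compounds, cut at about 3.7% in these data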;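 note: PTEN knockout HCT116 line with beta catenin targeted HCT116 as companion control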
# SDO1 yeast rescue = compounds rescuing growth of sdo1-depleted yeast, bone marrow failure model; S. cerevisiae sdo1-depleted JHY4D growth rescue, OD600 30 h; stronger effect = higher value; pdr5 snq2 efflux-pump mutant strain; z-score at 10 µM; AID 817; actives 0.21% (n = 140,000);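 active = z-score above 3 at both the 24 hr and the 30 hr optical density reads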;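 note: z-score against mean and SD of all compound wells on the same plate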
# Dynein transport = blocks dynein driven cargo transport along microtubules; 3617.4 mouse cells, GR-EGFP nuclear translocation imaging; test concentration mostly 20 µM; stimulated with dexamethasone, 1 µM; stronger effect = lower value; z-score, hits read low; actives 0.47% (n = 220,000); AID 1381;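 active = plate z-score of nuclear minus cytoplasmic receptor signal below a set negative limit, without overly bright fluorescence or cell loss, cut at about -3.5 in these data, passing the limit was not always enough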;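 note: z-score of nuclear minus cytoplasmic ring GR-EGFP intensity difference per well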
#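 Buffer or medium: tetracycline-free induction medium containing charcoal-stripped FBS / Reagent: dexamethasone agonist, 1.0 µM final, for 30 min / Technique: automated 10x imaging of fixed Hoechst-stained cells / Times: induction 48 h, compound 1 h, agonist 30 min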
# Autophagy mod = autophagy modulation, high-content screen; MEF GFP-LC3 puncta imaging; test concentration mostly 10 µM; calls only at 10 µM (by protocol); actives 0.98% (n = 190,000);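 active = percentage of spot-positive cells more than 3 SD above its plate mean, without a fluorescence outlier flag or 80% toxicity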;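 note: spot-positive cell cutoff set from DMSO-treated cells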
# * marks the source's active call; other numbers are inactive results; i = inactive; ? = inconclusive; . = no result given; + = active, no number; ! = not confirmed by another sample. Shown are actives, neighbours in structure and some others; about 2.2% of the full set was active somewhere.
SMILES,bCat KO growth,PTEN del growth,SDO1 yeast rescue,Dynein transport,Autophagy mod
Cc1cc(C)c(C)c(C(=O)CSc2nnc(-c3ccc4[nH]c(C)c(C)c4c3)o2)c1C,23,18,-2,0.17,+
CCN(CC)CCNC(=O)c1ccc(NC(=O)c2cn(-c3ccccc3)nc2-c2cccs2)cc1,.,.,.,-7.3*,+
CC(=O)/C(N=Nc1cc2c(c([N+](=O)[O-])c1C)C(C)(C)CC2(C)C)=C(\C)O,.,.,.,-0.18,.
Cc1cccc(/C=C/C(=O)c2cc(Br)ccc(=O)c2O)c1,5.2*,8,-0.63,-1.3,i
CC1=NNC(=O)C1C(c1ccccc1)C1C(=O)NN=C1C (centres undefined),.,.,.,1.9,i
CCNc1nc(NCC)n2c(SC(C(=O)Nc3cc(Cl)cc(Cl)c3)c3ccccc3)nnc2n1 (centres undefined),1.2*,1.2*,0.17,-0.34,i
Cc1ccc(-c2nc(C(Cl)Cl)c3ccccc3n2)cc1,.,.,.,-0.054,.
Cc1ccc(Cl)cc1N1CCN(CC(=O)Nc2ccc(CN3CCCCC3)cc2)CC1,50,53,-0.28,-5.5,+
COc1ccc(-c2nc(/C=C3\C(C)=Nc4ccccc43)c(O)o2)cc1,.,.,.,2.3,+
O=C(CCl)N(c1ccccc1)c1c[nH]c2ccccc12,1.9*,1.3*,-1.4,-2.8,?
Cc1cc(C)c(C(=O)/C=C/c2cccc3ccccc23)c(=O)[nH]1,1.5*,2.3*,-0.28,-1.5,i
COc1ccc(OC)c(C2CC(=O)c3c([nH]c(C(=O)OC(C)C)c3C)C2)c1 (centres undefined),14,15,-2.1,0.017,+
COc1ccc(/C=C2\CCCC3C2=NN(C(=O)c2ccco2)C3c2ccc(OC)c(OC)c2)cc1OC (centres undefined),5.6*,2.5*,-1.8,0.62,i
Cc1ccc(NC(=O)NNC(=O)Cn2nc(-c3ccccc3)c(-c3ccccc3)c(C#N)c2=O)cc1,18,.,-0.33,-0.46,i
COc1cccc(/C=C/C(=O)c2ccc[nH]2)c1,35,32,-0.69,-0.66,i
O=C(c1nn2cccnc2c1Cl)N1CCN(c2ccccc2)CC1,92,98,0.11,-0.4,+
COc1cccc(-c2csc(/C(C#N)=C/Nc3cc4oc5ccccc5c4cc3OC)n2)c1,.,.,.,-0.28,i
COc1ccc(/C=C/C(=O)N(Cc2cccs2)C2CCS(=O)(=O)C2)cc1 (centres undefined),.,.,.,-1.4,.
Cc1cc(C)c2c(N)c(C(=O)c3ccc(Cl)c(Cl)c3)sc2n1,.,.,.,-0.53,i
CCCCCCCCCCCC(=O)NC(C(=O)OCC)C(O)c1cccc([N+](=O)[O-])c1 (centres undefined),64,77,-0.37,0.47,i
CCc1ccc(-n2c(C)nc3cc(C(=O)NCc4cccnc4)ccc32)cc1,.,.,.,0.48,i
COCCNC(=O)C(c1cccs1)N(C(=O)Cn1nnc2ccccc21)c1ccccc1 (centres undefined),98,99,0.56,0.38,i
O=C1C=C(Nc2ccccc2O)c2ccccc2C1=O,2.3*,1.8*,-0.92,-1.3,i
CCN(CC)S(=O)(=O)c1cc([N+](=O)[O-])ccc1N=Nc1c(O)[nH]c2ccccc12,78,87,1.2,-0.16,+
C=CCN1C(=O)/C(=C/C=C2/N(CC)c3ccc(S(=O)(=O)N(C)C)cc3N2CC)SC1=S,.,.,.,-0.78,+
SMILES,bCat KO growth,PTEN del growth,SDO1 yeast rescue,Dynein transport,Autophagy mod
COc1cc(NS(=O)(=O)c2ccc(N/C=C(\C=O)c3nc4ccccc4o3)cc2)nc(OC)n1,89,88,-0.24,0.0085,i
Cc1cc(N/N=C/c2ccc([N+](=O)[O-])o2)nc2ccccc12,.,.,.,-0.53,+
CCC(=O)NC(=S)Nc1cccc(NC(=O)c2ccccc2)c1,.,.,.,1.6,+
Cc1ccc(C)n1CCN1CCN(CC(=O)Nc2cc(C(F)(F)F)ccc2Cl)CC1,19,23,-1.1,-0.51,+
COC(=O)c1ccc(N2CCN(C)CC2)c(NC(=O)COc2ccc(OC)cc2)c1,98,98,1.1,1.2,+
C=CCn1c(SCC(N)=O)nc2scc(-c3ccc(C)o3)c2c1=O,.,.,.,-0.61,i
O=[N+]([O-])c1ccc(/C=N/N=C/c2ccc([N+](=O)[O-])o2)o1,.,.,.,-3.6*,i
CCc1ccc2nc(SCC(=O)Nc3nnc(C)s3)c(C)cc2c1,.,.,.,0.79,i
O=C(C1=NOC(CNc2ncc(C(F)(F)F)cc2Cl)C1)N1CCOCC1 (centres undefined),.,.,.,-0.14,i
O=C(Nc1ccc(F)cc1)Nc1ccc([N+](=O)[O-])cn1,.,.,.,0.18,+
COC(=O)c1nn2c(C(F)(F)F)cc(-c3ccc(Br)o3)nc2c1Br,.,.,.,1.6,+
Cc1ccc(-c2oc3ccccc3c(=O)c2O)cc1,22,17,-0.18,0.4,+
O=C(Nc1ccccc1)C1=C[C@@H](c2coc3ccccc3c2=O)C[C@@H](OCCCCO)O1,.,.,.,-0.72,i
CC(C)(C)c1ccc(CCC2OCC(C[N+]3(C)CCOCC3)O2)cc1 (centres undefined),.,.,.,-0.45,.
CCOC(=O)N/N=C/c1cn(Cc2ccc(Cl)cc2)c2ccccc12,91,95,0.04,0.19,i
CCN1C(=O)C(O)(C2COC(C)(C)CC2=O)c2cc(Br)ccc21 (centres undefined),25,30,-0.28,-0.015,+
Cc1ccc(C2(c3ccc(C)cc3)CC2C(=O)Nc2ccc([N+](=O)[O-])cc2O)cc1 (centres undefined),2.3*,3.3*,-1.7,-1.2,i
Cc1cc(OCCOCCNC(C)C)cc(C)c1Cl,5.6*,17,-1.2,0.79,i
CC(=O)Cc1nsc(NC(=O)c2ccc(-c3cc(C(F)(F)F)ccc3Cl)o2)n1,45,43,-0.9,2.8,i
C/C(CC(=O)Nc1ccc2c(c1)OCCO2)=N\NC(=O)c1ccccn1,.,.,.,0.43,i
O=C(C(Cc1ccccc1)N1C(=O)c2ccccc2C1=O)N1CCc2ccccc21 (centres undefined),93,97,-1.1,-0.085,i
O=C1CN(C(=O)c2cc3ccccc3oc2=O)C(c2ccc(F)cc2)c2cc(Br)ccc2N1 (centres undefined),91,83,-0.64,-0.27,+
CCCCC(=O)Nc1sc2c(c1C(=O)OCC)CCC(C=O)=C2Cl,1.4*,1.1*,-1.1,4.1,i
CC(C)(C)c1ccc(OCC(=O)NNC(=O)C2CCCO2)cc1 (centres undefined),.,.,.,0.87,i
COc1ccc(/C=C/C(=O)Nc2ccccc2Cl)cc1S(=O)(=O)N1CCOCC1,.,.,.,-0.12,.
Cc1ccc(C)c(NC(=O)Cn2nc(C(F)(F)F)cc2C2CC2)c1,5.3*,10,-0.79,-0.77,i
CCOC(=O)c1ccc(N=c2sc(C(=O)OC)cc(=O)n2CCCN2CCOCC2)cc1,6.0*,8,-1.1,-3.6*!,.
Cc1ccc(NC2=C(NC(=O)c3ccccc3)C(=O)c3ccccc3C2=O)cc1Cl,5.7*,5,-0.77,-0.94,i
CCC(Sc1nc2cc3c(cc2c(=O)n1Cc1ccco1)OCO3)C(=O)Nc1cccc(OC)c1 (centres undefined),1.7*,1.7*,0.33,-0.12,+
